The text below walks through data of ChEMBL document CHEMBL1128728, “Synthesis and evaluation of terbenzimidazoles as topoisomerase I inhibitors” (J Med Chem, 1995).

A word on the IC50: it is the point on the concentration scale where inhibition reaches its midpoint.

The subject of assay [1] is DNA topoisomerase 1 (Bos taurus). Nature of the assay: The compound was tested for topoisomerase-1 mediated DNA cleavage, activity is expressed as REC(relative effective concentration) i.e., concentration relative to Hoechst 33342.
The test system of assay [2] is RPMI 8402. Nature of the assay: Cytotoxicity against Human lymphoblast (RPMI 8402) cell line. The class given is functional, cell-based. The gist of the method: (§1)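 MTT microtiter tetrazolium assay; human lymphoblast RPMI 8402 and camptothecin-resistant CPT-K5 grown in suspension at 37 °C, 5% CO2, RPMI medium with 10% heat-inactivated FBS, 2 mM L-glutamine, penicillin 100 U/mL, streptomycin 0.1 mg/mL. Continuous exposure to varying drug concentrations; MTT read at end of day 4; IC50 calculated.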

The subject of assay [3] is RPMI 8402. In words: Cytotoxicity against Camptothecin-resistant (CPT -K5) cell line. The class given is functional, cell-based. The conditions noted are these: Homo sapiens. An outline of the steps: as §1
Assay [4] has as its system KB 3-1. In words: Cytotoxicity against human epidermoid carcinoma (KB3-1) cell line. The class given is functional, cell-based. An outline of the steps: (§2)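 Human epidermoid carcinoma KB3-1 and vinblastine-selected MDR1-overexpressing KBV-1 grown as monolayers in 5% CO2, Dulbecco's medium with 10% heat-inactivated FBS. Cytotoxicity by MTT microtiter tetrazolium assay after continuous exposure to varying drug concentrations for 4 days; IC50 calculated.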

The test system of assay [5] is KB. In words: Cytotoxicity against human epidermoid carcinoma vinblastine-selected multidrug-resistant (KBV-1) cell line. Format: functional, cell-based. An outline of the steps:
as §2

Assay [6] relates to KB 3-1. In words: Cytotoxicity against human epidermoid carcinoma (KB3-1) cell line. The class given is functional, cell-based. An outline of the steps:
(§3)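 KB3-1 epidermoid carcinoma cells and KBV-1, their vinblastine-selected MDR1-overexpressing variant, were grown as monolayers in 5% CO2 in Dulbecco's medium with 10% heat-inactivated FBS. Viability was measured by MTT tetrazolium microtiter assay after 4 days of continuous exposure to varying drug concentrations, and IC50 was calculated.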

Assay [7] has as its system RPMI 8402. Nature of the assay: Cytotoxicity against Camptothecin-resistant (CPT -K5) cell line. Format: functional, cell-based. To be noted: Homo sapiens. The gist of the method: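 MTT tetrazolium assay in 96-well plates on CPT-K5, a camptothecin-resistant variant of human lymphoblast RPMI 8402, grown in suspension at 37 °C, 5% CO2 in RPMI medium with 10% heat-inactivated FBS, 2 mM L-glutamine, penicillin and streptomycin. Cells were exposed continuously to varying drug concentrations, with MTT read at the end of day 4. IC50 was calculated.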

The test system of assay [8] is KB. Nature of the assay: Cytotoxicity against human epidermoid carcinoma vinblastine-selected multidrug-resistant (KBV-1) cell line. The class given is functional, cell-based. The gist of the method:
as §3

Each structure is given as a SMILES string. Bounds are passed on as bounds.

On to `COc1ccc(-c2nc3cc(-c4nc5cc(-c6nc7cc(C#N)ccc7[nH]6)ccc5[nH]4)ccc3[nH]2)cc1`, for which the Relative concentration in assay [1] came to 1000. The compound also registered an IC50 in the assay with RPMI 8402 [2] of over 20000 nM.
The compound `CCCc1ccc2[nH]c(-c3ccc4[nH]c(-c5ccc6[nH]cnc6c5)nc4c3)nc2c1` registered a Relative concentration in assay [1] of 100. The concentration for half-maximal inhibition (IC50) with RPMI 8402 [2] is 7600 nM; in the assay with RPMI 8402 [3] it was 20000 nM.
With `c1cc(-c2ccc3[nH]c(-c4ccc5[nH]c(-c6ccc7[nH]cnc7c6)nc5c4)nc3c2)ccn1`, the IC50 in the assay on KB 3-1 [4] turned out to be 20 nM; with KB [5] it was 10 nM; with RPMI 8402 [2] it was 35 nM; with RPMI 8402 [3], 2500 nM. The compound further came in with a Relative concentration in assay [1] of 2.
The like results for `c1ccc(-c2ccc3[nH]c(-c4ccc5[nH]c(-c6ccc7[nH]cnc7c6)nc5c4)nc3c2)cc1` were, in that order, 580 nM, 350 nM, 90 nM, 580 nM and 2.
For the compound `CCOc1ccc(-c2nc3cc(-c4nc5cc(N6CCN(C)CC6)ccc5[nH]4)ccc3[nH]2)cc1`, the IC50 with KB 3-1 [6] turned out to be 10 nM; in the assay with RPMI 8402 [2], 30 nM; with RPMI 8402 [7], 900 nM; in the assay with KB [8] it was 1200 nM.
In the case of `c1ccc2[nH]c(-c3ccc4[nH]c(-c5ccc6[nH]cnc6c5)nc4c3)nc2c1`, the Relative concentration in assay [1] amounted to 1.1. The IC50 with RPMI 8402 [2] was found to be 14000 nM; in the assay with RPMI 8402 [3], 28000 nM.
In assay [1], `N#Cc1ccc2[nH]c(-c3ccc4[nH]cnc4c3)nc2c1` showed a Relative concentration of 1000. For the same compound, the IC50 in the assay on RPMI 8402 [2] was over 25000 nM.
Take `c1cncc(-c2ccc3[nH]c(-c4ccc5[nH]c(-c6ccc7[nH]cnc7c6)nc5c4)nc3c2)c1`: the half-inhibitory concentration (IC50) with KB 3-1 [4] worked out at 20 nM; in the assay with KB [5], 20 nM; with RPMI 8402 [2], 35 nM; in the assay on RPMI 8402 [3], 2500 nM. Also, the Relative concentration in assay [1] turned out to be 2.
For `c1ccc(-c2ccc3[nH]c(-c4ccc5[nH]c(-c6ccc7[nH]cnc7c6)nc5c4)nc3c2)nc1`, the IC50 in the assay with KB 3-1 [4] worked out at 50 nM; with KB [5] it was 90 nM; in the assay with RPMI 8402 [2] it was 160 nM; in the assay with RPMI 8402 [3], 5800 nM. Moreover, the Relative concentration in assay [1] was 3.3.
`COc1ccc(-c2nc3cc(-c4nc5cc(C#N)ccc5[nH]4)ccc3[nH]2)cc1` had a Relative concentration in assay [1] of 3.3. Also, half-maximal inhibition with RPMI 8402 [2] (IC50) required 27000 nM.
`N#Cc1ccc2[nH]c(-c3ccc4[nH]c(-c5ccc6[nH]cnc6c5)nc4c3)nc2c1` came in with a Relative concentration in assay [1] of 1. In addition, the IC50 with RPMI 8402 [2] and with RPMI 8402 [3] was over 25000 nM throughout.
